Data: ChEMBL document CHEMBL1268822, “Synthesis and biological evaluation of indolyl glyoxylamides as a new class of antileishmanial agents” (Bioorg Med Chem Lett, 2010)
pIC50: −log10 of the molar value.

How the values were obtained:
Leishmania donovani = assay: Antileishmanial activity against Leishmania donovani amastigotes infected in mouse J774A1 cells assessed as inhibition of parasite growth after 72 hrs by luciferase reporter gene assay; format: functional, organism-based; settings: J774.A1, 72 h
Outline: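 J774A.1 macrophages seeded at 4 × 10⁴ cells/well in RPMI-1640 with 10% fetal calf serum, 37 °C CO₂, 24 h. Stationary-phase promastigotes then added at 4 × 10⁵/well and left to convert to intracellular amastigotes. Medium replaced with compound at 0.62–40 µM for 72 h at 37 °C. Steady Glo luciferase luminescence, growth inhibition relative to untreated controls.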

[1] = Toxicity in mouse J774A1 cells; format: cell-based, J774.A1
[2] = (§1) Selectivity index, ratio of CC50 for mouse J774A1 cells to IC50 for Leishmania donovani amastigotes; format: functional, J774.A1
Outline: (§2)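 Ratio of CC50 in J-774 A-1 cells to IC50 against L. donovani amastigotes.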

J774.A1 = assay: as §1; format: functional; outline: as §2

Molecule	pIC50 (Leishmania donovani)	CC50 [1]	Selectivity Index [2]	Selectivity Index (J774.A1)
COC(=O)[C@@H]1Cc2c([nH]c3ccccc23)[C@@H](c2ccccc2Br)N1C(=O)C(=O)c1c[nH]c2ccccc12	5.42	30.1 µM	7.94	–
COC(=O)[C@@H]1Cc2c([nH]c3ccccc23)[C@@H](c2ccccc2Br)N1C(=O)C(=O)c1c[nH]c2ccc(Br)cc12	5.39	7.25 µM	1.77	–
CCc1ccc([C@@H]2c3[nH]c4ccccc4c3C[C@H](C(=O)OC)N2C(=O)C(=O)c2c[nH]c3ccccc23)cc1	5.29	163 µM	31.48	–
COC(=O)[C@@H]1Cc2c([nH]c3ccccc23)[C@H](c2ccc(C)cc2)N1C(=O)C(=O)c1c[nH]c2ccc(Br)cc12	5.29	10.1 µM	1.95	–
COC(=O)[C@H]1Cc2c([nH]c3ccccc23)[C@H](c2ccc(C(C)C)cc2)N1C(=O)C(=O)c1c[nH]c2ccccc12	5.22	15.1 µM	2.51	–
COC(=O)[C@@H]1Cc2c([nH]c3ccccc23)[C@H](c2ccc(C)cc2)N1C(=O)C(=O)c1c[nH]c2ccccc12	5.13	27.4 µM	3.72	–
COC(=O)[C@@H]1Cc2c([nH]c3ccccc23)[C@@H](c2ccc(Cl)cc2)N1C(=O)C(=O)c1c[nH]c2ccccc12	5.36	11.3 µM	2.6	–
COC(=O)[C@@H]1Cc2c([nH]c3ccccc23)[C@@H](c2ccc(C)cc2)N1C(=O)C(=O)c1c[nH]c2ccc(Br)cc12	5.32	8.83 µM	1.84	–
CCc1ccc([C@@H]2c3[nH]c4ccccc4c3C[C@H](C(=O)OC)N2C(=O)C(=O)c2c[nH]c3ccc(Br)cc23)cc1	5.27	11.6 µM	2.17	–
COC(=O)[C@H]1Cc2c([nH]c3ccccc23)[C@@H](c2ccc(C(C)C)cc2)N1C(=O)C(=O)c1c[nH]c2ccccc12	5.17	32.6 µM	4.84	–
COC(=O)[C@H]1Cc2c([nH]c3ccccc23)[C@@H](c2ccc(C(C)C)cc2)N1C(=O)C(=O)c1c[nH]c2ccc(Br)cc12	5.41	7.77 µM	1.99	–
COC(=O)[C@H]1Cc2c([nH]c3ccccc23)[C@H](c2ccc(C(C)C)cc2)N1C(=O)C(=O)c1c[nH]c2ccc(Br)cc12	5.35	9.04 µM	2.04	–
CCc1ccc([C@H]2c3[nH]c4ccccc4c3C[C@H](C(=O)OC)N2C(=O)C(=O)c2c[nH]c3ccc(Br)cc23)cc1	5.23	9.48 µM	1.62	–
COC(=O)[C@@H]1Cc2c([nH]c3ccccc23)[C@@H](c2ccc(C)cc2)N1C(=O)C(=O)c1c[nH]c2ccccc12	5.17	34.4 µM	5.07	–
sodium stibogluconate	–	–	–	5.53
CCc1ccc([C@H]2c3[nH]c4ccccc4c3C[C@H](C(=O)OC)N2C(=O)C(=O)c2c[nH]c3ccccc23)cc1	5.09	30.9 µM	3.84	–
COC(=O)[C@@H]1Cc2c([nH]c3ccccc23)[C@@H](c2ccc(Cl)cc2)N1C(=O)C(=O)c1c[nH]c2ccc(Br)cc12	5.40	7.64 µM	1.9	–
